Experimental data pooled from the literature.
Compare with care: the assays were run in different laboratories.
Observed: metabolic stability
Host: human

| Compound | system | conditions | half-life |
| --- | --- | --- | --- |
| CCN(CC)S(=O)(=O)c1ccc(S(=O)(=O)N2CCC[C@@H](C(=O)N3CCC(F)(F)CC3)C2)cc1 | liver microsomes | 1.05 µM | 2.7 min |
| CCCCOC(=O)NS(=O)(=O)c1sc(CC(C)C)cc1-c1ccc2c(c1)CCN(C(C)=O)C2 | liver microsomes | 1 µM, pH 7.4 | 8.7 min |
| CCS(=O)(=O)Nc1cccc(-c2cn(C)c(=O)c3ccccc23)c1 | liver microsomes | – | 315 min |
| CCCCOC(=O)NS(=O)(=O)c1sc(CC(C)C)cc1-c1cccc2c1CN(C(C)=O)C2 | liver microsomes | 1 µM, pH 7.4 | 15 min |
| COc1ccc([C@@H]2Sc3ccccc3N(CCN(C)C)C(=O)[C@@H]2OC(C)=O)cc1 | hepatocytes | 1 µM | 91.8 min |
| CCN(CC)CCNC(=O)c1c(C)[nH]c(/C=C2\C(=O)Nc3ccc(F)cc32)c1C | liver microsomes | 1 µM, pH 7.4 | 37.4 min |
| CCCN(C)Cc1cc(-c2[nH]c3cccc(F)c3c(=O)c2C)ccc1Cc1ccc(OC(F)(F)F)cc1 | liver microsomes | – | 1.67 min |
| O=C(OC(C(F)(F)F)C(F)(F)F)N1Cc2ccc(OCCN3CCOCC3)cc2C1 | liver microsomes | – | 40 min |
| O=C(NC1CCC1)c1ccc2nc(-c3cccc(NS(=O)(=O)NCCN4CCCCC4)c3)cn2c1 | liver microsomes | 1 µM | 21 min |
| CCCCOC(=O)NS(=O)(=O)c1sc(CC(C)C)cc1-c1ccc2c(c1)CN(C(C)=O)C2 | liver microsomes | 1 µM, pH 7.4 | 2.4 min |
| C[C@H](CCCOc1cccc(CO)c1)[C@H]1CC[C@H]2[C@@H]3CC=C4C[C@@H](O)CC[C@]4(C)[C@H]3CC[C@]12C | liver microsomes | 1 µM, pH 7.4 | 330 min |
| CC(C)NCC(O)COc1cccc2ccccc12 (stereo not shown) | liver microsomes | 1 µM | 57.8 min |
| CC[C@@H]1C=CC(=O)O[C@@H]1C[C@@H](O)[C@H](C)[C@H](OC)[C@@H](C)Cc1ccc(F)cc1 | liver microsomes | – | 3.3 min |
| Cc1cccc(-n2ncc(Cl)c(Cl)c2=O)c1 | liver microsomes | – | 6.6 min |
| CCSC1CC(=O)C(C)(CCC(=O)Nc2c(O)ccc(C(=O)O)c2O)C2C3CC4CC12CC4(C)O3 (stereo not shown) | liver microsomes | – | 22 min |
| O=C(N[C@H](Cc1c[nH]c2ccccc12)C(=O)Nc1ccncc1)c1ccc(-c2ccc(F)c(F)c2)cc1F | liver microsomes | – | 18 min |
| Cc1ccc(S(=O)(=O)Nc2cccc(-c3nnn[nH]3)c2)cc1C(F)(F)F | liver microsomes | – | 4 min |
| CC[C@@H]1C=CC(=O)O[C@@H]1C[C@@H](O)[C@H](C)[C@H](OC)[C@@H](C)Cc1ccccc1 | liver microsomes | – | 5.4 min |
| CCCCCCCc1c(C)nc2cc(OC)ccc2c1O | liver microsomes | 1 µM | 10.2 min |
| O=C(O)Cc1ccccc1Nc1c(Cl)cccc1Cl | hepatocytes | 1 µM | 18.4 min |
| Cc1ccc(S(=O)(=O)Nc2cccc(-c3nnn[nH]3)c2)cc1C | liver microsomes | – | 2 min |
| O=C1CCN(C(=O)Nc2ccc(F)c(Cl)c2)[C@H]2CCCC[C@@H]12 (relative stereo) | liver microsomes | – | > 56 min |
| COc1ccc2cc(C(=O)Nc3ccc4c(c3)CN(C3CCC(=O)NC3=O)C4=O)ccc2c1 (stereo not shown) | liver microsomes | 2 µM, 1 h | 3.8 min |
| O=C(CC1Cc2ccccc2C1)N[C@H](CN1CCCC1)[C@H](O)c1ccc2c(c1)OCCO2 | liver microsomes | – | 28 min |
| COc1ccc(CNc2c(CO)cnc3c(C4CC4)cc(C#N)cc23)cc1Cl | liver microsomes | – | 19.5 min |
| CCOc1ccc2ccc(=O)oc2c1 | liver microsomes | 1 µM, pH 7.4 | 10 min |
| CCCCOC(=O)NS(=O)(=O)c1sc(CC(C)C)cc1-c1ccc2c(c1)CN(C(C)=O)CC2 | liver microsomes | 1 µM, pH 7.4 | 5.4 min |
| CC(C)(C)c1ccc(O)c(CN(Cc2cc(C(C)(C)C)ccc2O)C2CCC(NC(N)=O)CC2)c1 (stereo not shown) | liver microsomes | 1 µM, pH 7.4 | 39.8 min |
